Measurements reported in ChEMBL document CHEMBL1687906, “Discovery of novel and potent orally active calcium-sensing receptor antagonists that stimulate pulselike parathyroid hormone secretion: synthesis and structure-activity relationships of tetrahydropyrazolopyrimidine derivatives” (J Med Chem, 2011).
In brackets after ≈: the same amount, converted by molar mass. Activity calls are given as the source filed them. The calls are words filed in the database; no cut-off is given here.

Assays:
[1] = target: T1, Extracellular calcium-sensing receptor (Homo sapiens, UniProt P41180); experiment: Inhibition of CaSR expressed in CHO cells incubated with compound for 10 mins measured after 1 hr by [35S]GTPgammaS binding assay; type: functional, cell-based
T1 sequence (P41180 whole entry): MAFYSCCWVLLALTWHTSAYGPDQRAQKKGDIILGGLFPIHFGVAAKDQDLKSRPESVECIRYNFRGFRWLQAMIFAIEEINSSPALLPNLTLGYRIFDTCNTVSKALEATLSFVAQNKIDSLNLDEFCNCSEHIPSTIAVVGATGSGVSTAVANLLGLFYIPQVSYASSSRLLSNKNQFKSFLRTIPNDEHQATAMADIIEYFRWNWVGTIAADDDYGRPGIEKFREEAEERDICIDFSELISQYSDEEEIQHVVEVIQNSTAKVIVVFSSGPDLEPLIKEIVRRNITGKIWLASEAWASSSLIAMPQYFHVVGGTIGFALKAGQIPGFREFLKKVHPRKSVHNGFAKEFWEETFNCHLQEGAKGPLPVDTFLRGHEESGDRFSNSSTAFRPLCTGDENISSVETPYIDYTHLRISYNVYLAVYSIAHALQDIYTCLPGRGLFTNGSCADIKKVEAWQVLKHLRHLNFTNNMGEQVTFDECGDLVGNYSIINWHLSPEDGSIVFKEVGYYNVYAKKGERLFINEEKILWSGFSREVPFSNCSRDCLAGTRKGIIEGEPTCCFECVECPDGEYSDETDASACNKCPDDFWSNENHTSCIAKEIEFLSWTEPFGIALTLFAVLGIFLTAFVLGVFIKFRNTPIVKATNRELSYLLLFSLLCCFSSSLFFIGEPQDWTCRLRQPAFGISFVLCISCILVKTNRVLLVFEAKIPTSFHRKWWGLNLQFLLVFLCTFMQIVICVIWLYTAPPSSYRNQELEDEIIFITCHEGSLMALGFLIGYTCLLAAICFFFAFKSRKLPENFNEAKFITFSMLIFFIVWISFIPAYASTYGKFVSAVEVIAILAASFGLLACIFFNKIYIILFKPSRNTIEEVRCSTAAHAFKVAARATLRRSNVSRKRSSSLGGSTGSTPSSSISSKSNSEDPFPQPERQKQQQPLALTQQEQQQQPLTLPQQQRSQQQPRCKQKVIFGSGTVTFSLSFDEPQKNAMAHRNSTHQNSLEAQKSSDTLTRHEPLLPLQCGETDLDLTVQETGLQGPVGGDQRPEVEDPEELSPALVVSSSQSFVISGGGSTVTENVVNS
Summary of the method: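 Membranes from CaSR-expressing CHO cells preincubated with compound for 10 min. Binding then run 1 h at room temperature in 20 mM HEPES pH 7.4, 100 mM NaCl, 1 mM MgCl2, 167 μg/mL DTT, 5 μM GDP, 0.4 nM [35S]GTPγS and 6 mM CaCl2. Samples filtered through GF/C and washed with PBS; radioactivity counted by scintillation. IC50 obtained by nonlinear regression.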

[2] = Thermodynamic solubility of the compound in aqueous buffer containing 20 mmol/L sodium glycochenodeoxycholate at pH 6.8 by HPLC analysis; type: physicochemical; settings: aqueous buffer with 20 mmol/L sodium glycochenodeoxycholate
Summary of the method: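 Compound added to pH 6.8 aqueous buffer containing 20 mmol/L sodium glycochenodeoxycholate; after incubation, precipitate removed by filtration and filtrate concentration determined by HPLC.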

[3] = Metabolic stability in rat hepatic microsomes after 20 mins by HPLC/MS analysis; type: ADME; settings: liver microsomes, read-out: Stability
Summary of the method: (§1)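 Hepatic microsomes, 0.2 mg/mL protein, in 50 mmol/L potassium phosphate pH 7.4 with […] test compound. An NADPH-generating system (MgCl2, glucose-6-phosphate, β-NADP+, G6PDH) added at 10% of the reaction volume. Incubated at 37 °C for 0 and 20 min.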

[4] = Metabolic stability in human hepatic microsomes after 20 mins by HPLC/MS analysis; type: ADME; settings: liver microsomes, read-out: Stability; summary of the method: as §1
Rattus norvegicus [5] = experiment: Increase of PTH level in rat plasma at 10 mg/kg, po after 2 hrs by ELISA; type: functional, organism-based; set-up: dose 10 mg/kg
Rattus norvegicus [6] = experiment: Induction of bone formation in osteopenic ovariectomized CD(SD)IGS rat model assessed as proximal tibia bone mineral density at 10 mg/kg, po administered once daily for 3 months measured after 1 day last post treatment (reference value: 649+/- 8 mg/cm3); type: functional
[7] = AUC (0 to 24 hrs) in Crl:CD(SD) rat at 10 mg/kg, po; type: ADME, organism-based; set-up: time < 24 hr, dose 10 mg/kg, route oral; settings: plasma
Summary of the method: (§2)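 Nonfasted female Crl:CD(SD) rats, 12 weeks old, n = 3, given 10 mg/kg orally as a 0.5% methylcellulose suspension. Plasma collected at 0.25, 0.5, 1, 2, 4, 8 and 24 h, deproteinized with acetonitrile, diluted with 0.01 mol/L ammonium acetate. Drug measured by HPLC on an ODS column, ammonium acetate/acetonitrile 3/7, 40 °C, UV 262 nm.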

Caco-2 [8] = experiment: Apparent permeability across apical to basolateral side of human Caco2 cells at 10 umol/L; type: ADME, cell-based; settings: caco-2, 10 µM, in the assay text read “basolateral to apical” for “apical to basolateral”
Summary of the method: (§3)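 Confluent Caco-2 monolayers on collagen-coated polycarbonate Transwell membranes. Buffer is HBSS with 10 mmol/L HEPES, 15 mmol/L glucose and 1% BSA, pH 7.3-7.5. Compound at 10 μmol/L dosed apically (A-to-B) or basolaterally (B-to-A), 37 °C, 5% CO2. Receivers sampled at 1 and 2 h. Lucifer yellow integrity check and cell-free blank run. LC/MS/MS read-out; Papp calculated; duplicates.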

[9] = Cmax in Crl:CD(SD) rat at 10 mg/kg, po; type: ADME, organism-based; set-up: dose 10 mg/kg, route oral; settings: in vivo; summary of the method: as §2
[10] = Tmax in Crl:CD(SD) rat at 10 mg/kg, po; type: ADME, organism-based; set-up: dose 10 mg/kg, route oral; settings: in vivo; summary of the method: as §2
[11] = Mean residence time in Crl:CD(SD) rat at 10 mg/kg, po; type: ADME, organism-based; set-up: dose 10 mg/kg, route oral; settings: in vivo; summary of the method: as §2
Rattus norvegicus [12] = experiment: Induction of bone formation in osteopenic ovariectomized CD(SD)IGS rat model assessed as plasma osteocalcin level at 10 mg/kg, po administered once daily for 3 months measured after 2 months by RIA (reference value: 21.1+/- 2.4 ng/ml); type: functional
Rattus norvegicus [13] = experiment: Increase of PTH level in rat plasma at 10 mg/kg, po after 30 mins by ELISA; type: functional
Rattus norvegicus [14] = experiment: Induction of bone formation in osteopenic ovariectomized CD(SD)IGS rat model assessed as distal femur BMD at 10 mg/kg, po administered once daily for 3 months measured after 1 day last post treatment (reference value: 622+/- 7 mg/cm3); type: functional
Caco-2 [15] = experiment: Apparent permeability across apical to basolateral side in human Caco2 cells at 10 umol/L; type: ADME, cell-based; settings: caco-2, 10 µM; summary of the method: as §3

Structure (SMILES) | IC50 [1] | solubility thermodynamic [2] | other results
CC(C)C(NC(=O)c1cnn2c1NC(c1ccccc1)CC2(C)C)(c1ccc(C(F)(F)F)cc1)C(C)C (stereo not drawn) | 30 nM |  | 
CCOC(=O)c1ccc(C(CC)(CC)NC(=O)c2cnn3c2NC(c2ccccc2)CC3(C)C)cc1 (stereo not drawn) [listing 1 of 2 here] | 5.2 nM | 5.4 µg/mL (≈ 11.1 µM) | 
CCC(CC)(NC(=O)c1cnn2c1NC(c1ccccc1)CC2(C)C)c1ccccc1F (stereo not drawn) | 12 nM |  | 
O=C(NC(c1ccccc1)c1ccccc1)c1cnn2c1N[C@H](c1ccccc1)C[C@@H]2C(F)(F)F | 380 nM |  | 
CCC(CC)(NC(=O)c1cnn2c1NC(c1ccccc1)CC2(C)C)c1ccc(F)cc1 (stereo not drawn) | 7.3 nM | 8.5 µg/mL (≈ 19.6 µM) | microsomal CLint [3]: 129 µL/min/mg; microsomal CLint [4]: 89 µL/min/mg
CCC(CC)(NC(=O)c1cnn2c1NC(c1ccccc1)CC2(C)C)c1ccc(Cl)cc1.O=S(=O)(O)O (stereo not drawn) |  | 202 µg/mL | 
CCC(CC)(NC(=O)c1cnn2c1N[C@H](c1ccccc1)CC2(C)C)c1ccc(C)cc1 | 31 nM |  | 
CCC(CC)(NC(=O)c1cnn2c1NC(c1ccccc1)CC2(C)C)c1cccc(F)c1 (stereo not drawn) | 25 nM |  | 
CCC(CC)(NC(=O)c1cnn2c1NC(c1ccccc1)CC2(C)C)c1ccc(C)cc1.CS(=O)(=O)O (stereo not drawn) |  | 118 µg/mL | 
CCC(CC)(NC(=O)c1cnn2c1NC(c1ccccc1)CC2(C)C)c1ccc(OCc2ccccc2)cc1 (stereo not drawn) | 8.5 nM | 24.3 µg/mL (≈ 46.5 µM) | microsomal CLint [3]: 24 µL/min/mg; microsomal CLint [4]: 48 µL/min/mg
CCCC(CCC)(NC(=O)c1cnn2c1NC(c1ccccc1)CC2(C)C)c1ccc(C(F)(F)F)cc1 (stereo not drawn) | 4.4 nM |  | 
CCC(CC)(NC(=O)c1cnn2c1NC(c1ccccc1)CC2(C)C)c1ccc(C)cc1 (racemic) |  |  | Activity (Rattus norvegicus [5]): inactive
CCC(CC)(NC(=O)c1cnn2c1NC(c1ccccc1)CC2(C)C)c1ccc(Cl)cc1.CS(=O)(=O)O (stereo not drawn) |  | 164 µg/mL | 
CCC(CC)(NC(=O)c1cnn2c1NC(c1ccccc1)CC2(C)C)c1ccc(COC(C)=O)cc1 (stereo not drawn) | 14 nM |  | 
CCC(=O)Oc1ccc(C(CC)(CC)NC(=O)c2cnn3c2NC(c2ccccc2)CC3(C)C)cc1 (stereo not drawn) | 12 nM |  | 
CCC(CC)(NC(=O)c1cnn2c1NC(c1ccccc1)CC2(C)C)c1ccc(OC)cc1 (stereo not drawn) | 6.6 nM | 59.6 µg/mL (≈ 133 µM) | microsomal CLint [3]: 158 µL/min/mg; microsomal CLint [4]: 67 µL/min/mg

Structure (SMILES) | IC50 [1] | solubility thermodynamic [2] | other results
O=C(NCc1ccc(C(F)(F)F)cc1)c1cnn2c1N[C@H](c1ccccc1)C[C@@H]2C(F)(F)F | 2900 nM |  | 
CCC(CC)(NC(=O)c1cnn2c1NC(c1ccccc1)CC2(C)C)c1ccc(C)cc1.Cl (racemic) | 4.9 nM | 140 µg/mL | Activity (Rattus norvegicus [6]): 700 mg/cm3; AUC(0-t) at 24 h [7]: 2460 ng·h/mL; Papp (Caco-2 [8]): 42.7 10^-6 cm/s; Cmax [9]: 374 ng/mL; Tmax [10]: 0.67 h; MRT [11]: 5.65 h; Activity (Rattus norvegicus [12]): 28.4 ng/mL; Activity (Rattus norvegicus [13]): 120 pg/mL; Activity (Rattus norvegicus [14]): 660 mg/cm3; Papp (Caco-2 [15]): 58.9 10^-6 cm/s
CCC(CC)(NC(=O)c1cnn2c1NC(c1ccccc1)CC2(C)C)c1ccc(Cl)cc1 (stereo not drawn) | 7.4 nM | 54 µg/mL (≈ 120 µM) | microsomal CLint [3]: 57 µL/min/mg; Papp (Caco-2 [8]): 36.8 10^-6 cm/s; microsomal CLint [4]: 18 µL/min/mg; Papp (Caco-2 [15]): 52.6 10^-6 cm/s
CC(C)(NC(=O)c1cnn2c1NC(c1ccccc1)CC2(C)C)c1ccc(C(F)(F)F)cc1 (stereo not drawn) | 3.5 nM |  | 
CC1(C)CC(c2ccccc2)Nc2c(C(=O)NC(c3ccc(C(F)(F)F)cc3)(C3CCCCC3)C3CCCCC3)cnn21 (stereo not drawn) | 150 nM |  | 
CCCCC(CCCC)(NC(=O)c1cnn2c1NC(c1ccccc1)CC2(C)C)c1ccc(C(F)(F)F)cc1 (stereo not drawn) | 23 nM |  | 
CCC(CC)(NC(=O)c1cnn2c1NC(c1ccccc1)CC2(C)C)c1ccccc1 (stereo not drawn) | 3.4 nM | 22.3 µg/mL (≈ 53.5 µM) | microsomal CLint [3]: 215 µL/min/mg; microsomal CLint [4]: 209 µL/min/mg
CCC(CC)(NC(=O)c1cnn2c1NC(c1ccccc1)CC2(C)C)c1ccc(OC(C)=O)cc1 (stereo not drawn) | 31 nM |  | 
CCC(CC)(NC(=O)c1cnn2c1NC(c1ccccc1)CC2(C)C)c1ccc(C)cc1 (stereo not drawn) | 5.5 nM | 15.6 µg/mL (≈ 36.2 µM) | microsomal CLint [3]: 164 µL/min/mg; microsomal CLint [4]: 122 µL/min/mg
CCC(CC)(NC(=O)c1cnn2c1NC(c1ccccc1)CC2(C)C)c1cccc(Cl)c1 (stereo not drawn) | 17 nM |  | 
CCC(CC)(NC(=O)c1cnn2c1N[C@@H](c1ccccc1)CC2(C)C)c1ccc(C)cc1 | 2.3 nM |  | 
CCC(CC)(NC(=O)c1cnn2c1NC(c1ccccc1)CC2(C)C)c1ccc(Cl)cc1.Cl (stereo not drawn) |  | 126 µg/mL | AUC(0-t) at 24 h [7]: 2460 ng·h/mL; Cmax [9]: 374 ng/mL; Tmax [10]: 0.67 h; MRT [11]: 5.65 h
CCC(CC)(NC(=O)c1cnn2c1NC(c1ccccc1)CC2(C)C)c1ccc(C(F)(F)F)cc1 (stereo not drawn) | 7.6 nM | 4.6 µg/mL (≈ 9.49 µM) | microsomal CLint [3]: 13 µL/min/mg; Papp (Caco-2 [8]): 24.2 10^-6 cm/s; microsomal CLint [4]: 14 µL/min/mg; Papp (Caco-2 [15]): 32.7 10^-6 cm/s
CCOC(=O)c1ccc(C(CC)(CC)NC(=O)c2cnn3c2NC(c2ccccc2)CC3(C)C)cc1 (stereo not drawn) [listing 2 of 2 here] |  |  | microsomal CLint [3]: 138 µL/min/mg; microsomal CLint [4]: 91 µL/min/mg
CC(=O)O.CCC(CC)(NC(=O)c1cnn2c1NC(c1ccccc1)CC2(C)C)c1ccc(Cl)cc1 (stereo not drawn) |  | 202 µg/mL | 
